# Laboratory results taken from ChEMBL document CHEMBL4715825, “Synthesis and biological evaluations of marine oxohexadecenoic acids: PPARα/γ dual agonism and anti-diabetic target gene effects” (Eur J Med Chem, 2018).
# Activity calls are given as the source filed them. No cut-off for these calls is given here.
# Tests used:
# [1] = Cytotoxicity against African green monkey COS-1 cells assessed as cell viability at EC50 concentration for PPAR activation assay by LDH assay; format: cell-based; conditions: chlorocebus aethiops, read-out: Activity
# In short: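 Assayed in the same COS-1 cultures as the Gal4-LBD PPAR reporter assays. Lactate dehydrogenase released into the medium was measured with a commercial kit per the maker's protocol. Absorbance was read at 492/750 nm.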
# COS-1 = assay: Agonist activity at recombinant full length human PPARalpha/gamma/RXRalpha expressed in African green monkey COS-1 cells assessed as induction of CPT1A driven luciferase reporter activity at 25 uM incubated for 18 hrs by dual luciferase reporter gene assay; format: cell-based; conditions: filed as agonist
# In short: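 COS-1 cells were kept in DMEM/10% FBS at 37 °C, 5% CO2, and seeded at 7×10^4 per well. After 24 h they were lipofected with full-length PPAR and RXR expression plasmids, a PLIN1- or CPT1A-driven luciferase reporter and pRL-CMV Renilla control. Compound in DMSO (final 0.1%) was added 5 h later. After 18 h, cells were lysed for Dual-Luciferase readout. Three biological replicates were run in quadruplicate.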
# [2] = molecular target: T1, Peroxisome proliferator-activated receptor alpha (Homo sapiens) (UniProt Q07869); assay: Agonist activity at human PPARalpha in human HuH-7 cells assessed as increase in ANGPTL4 gene expression at 50 uM incubated for 24 hrs by SYBR-green based qPCR analysis; format: cell-based; conditions: filed as agonist
# T1 sequence (whole entry): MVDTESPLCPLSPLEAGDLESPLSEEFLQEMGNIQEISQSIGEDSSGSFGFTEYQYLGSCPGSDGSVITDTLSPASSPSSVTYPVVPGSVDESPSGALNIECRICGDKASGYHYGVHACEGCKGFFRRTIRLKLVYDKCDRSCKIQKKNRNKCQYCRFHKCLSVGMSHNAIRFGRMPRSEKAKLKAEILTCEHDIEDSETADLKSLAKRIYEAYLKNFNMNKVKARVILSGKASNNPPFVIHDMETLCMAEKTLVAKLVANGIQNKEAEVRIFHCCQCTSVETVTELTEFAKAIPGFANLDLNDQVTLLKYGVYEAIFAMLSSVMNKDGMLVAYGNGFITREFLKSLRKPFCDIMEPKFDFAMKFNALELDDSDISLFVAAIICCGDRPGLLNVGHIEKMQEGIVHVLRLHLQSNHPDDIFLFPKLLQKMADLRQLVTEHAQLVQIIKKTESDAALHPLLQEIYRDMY
# In short: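 Cells were seeded at 2×10^5 per well and treated 24 h later with compound in DMSO (final 0.1%). The next day, cells were washed and scraped into RLT buffer. RNA was isolated, and target gene mRNA was quantified by SYBR-green qPCR with specific primers.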
# [3] = molecular target: T1, Peroxisome proliferator-activated receptor alpha (Homo sapiens); assay: Agonist activity at human PPARalpha in 8 day differentiated human SGBS cells assessed as increase in CPT1A gene expression at 25 uM incubated for 24 hrs by SYBR-green based qPCR analysis; format: cell-based; conditions: filed as agonist
# In short: (§1)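 SGBS preadipocytes were seeded at passage P6-P8 and grown to confluence. They were differentiated for 4 days in Quickdiff (3FC plus dexamethasone, IBMX and rosiglitazone), then kept in 3FC with medium renewed every fourth day. On day 8, cells were stimulated for 24 h in 3FC with compound:BSA or rosiglitazone. SYBR-green qPCR used gene-specific primers. Data are mean ± SEM of three biological replicates in duplicate.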
# [4] = molecular target: T1, Peroxisome proliferator-activated receptor alpha (Homo sapiens); assay: Agonist activity at human PPARalpha in 8 day differentiated human SGBS cells assessed as increase in ADIPOQ gene expression at 25 uM incubated for 24 hrs by SYBR-green based qPCR analysis; format: cell-based; in short: as §1
# SGBS [5] = assay: Induction of adipogenesis in 8 day differentiated human SGBS cells assessed as increase in PPARG mRNA expression at 25 uM measured upto 12 days by qRT-PCR analysis; format: functional, cell-based; conditions: time day <=12
# In short: (§2)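 SGBS cells were grown to confluence (day 0). Quickdiff medium was supplemented with compound or rosiglitazone for 4 days, followed by 3FC medium. DMSO or DMSO:BSA served as control. RNA was harvested on days 0, 4, 8 and 12, and expression was measured by SYBR-green qPCR. Data are mean ± SEM of at least three biological replicates in duplicate.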
# SGBS [6] = assay: Induction of adipogenesis in 8 day differentiated human SGBS cells assessed as increase in CD36 mRNA expression at 25 uM measured upto 12 days by qRT-PCR analysis; format: functional, cell-based; conditions: time day <=12; in short: as §2
# SGBS [7] = assay: Induction of adipogenesis in 8 day differentiated human SGBS cells assessed as increase in UCP1 mRNA expression at 25 uM measured over 12 days by qRT-PCR analysis; format: functional, cell-based; conditions: time 12.0 day
# In short: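 SGBS preadipocytes (passage P6-P8) were grown to confluence (day 0), then differentiated 4 days in Quickdiff (3FC with 25 nM dexamethasone, 0.5 mM IBMX) supplemented with 25 µM oxo-fatty acid (as BSA complex), then in 3FC medium with medium renewed every fourth day. Cells were harvested on days 0, 4, 8 and 12. mRNA was measured by SYBR green qPCR. Data are mean ± SEM from at least 3 biological replicates run in duplicate.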
# SGBS [8] = assay: Induction of adipogenesis in 8 day differentiated human SGBS cells assessed as upregulation of steroid biosynthesis genes at 25 uM incubated for 8 days by Illumina sequencing method; format: functional, cell-based
# In short: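 SGBS cells were differentiated for 8 days: Quickdiff for days 0-4 with 2 µM rosiglitazone or 25 µM oxo-fatty acid:BSA, then 3FC. Total RNA was extracted (RIN 9.80-10.00) and strand-specific TruSeq libraries were sequenced on NextSeq 500 (2×75 bp paired-end). Reads were aligned to hg19 and quantified as RPKM. Data were expressed as log2 fold over day-0 cells (n = 2-4) and grouped into KEGG gene sets.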
# [9] = molecular target: T2, Peroxisome proliferator-activated receptor gamma (Homo sapiens) (UniProt P37231); assay: Agonist activity at human PPARgamma in 8 day differentiated human SGBS cells assessed as decrease in CXCL5 gene expression at 25 uM incubated for 24 hrs by SYBR-green based qPCR analysis; format: cell-based; conditions: filed as agonist
# T2 sequence (whole entry): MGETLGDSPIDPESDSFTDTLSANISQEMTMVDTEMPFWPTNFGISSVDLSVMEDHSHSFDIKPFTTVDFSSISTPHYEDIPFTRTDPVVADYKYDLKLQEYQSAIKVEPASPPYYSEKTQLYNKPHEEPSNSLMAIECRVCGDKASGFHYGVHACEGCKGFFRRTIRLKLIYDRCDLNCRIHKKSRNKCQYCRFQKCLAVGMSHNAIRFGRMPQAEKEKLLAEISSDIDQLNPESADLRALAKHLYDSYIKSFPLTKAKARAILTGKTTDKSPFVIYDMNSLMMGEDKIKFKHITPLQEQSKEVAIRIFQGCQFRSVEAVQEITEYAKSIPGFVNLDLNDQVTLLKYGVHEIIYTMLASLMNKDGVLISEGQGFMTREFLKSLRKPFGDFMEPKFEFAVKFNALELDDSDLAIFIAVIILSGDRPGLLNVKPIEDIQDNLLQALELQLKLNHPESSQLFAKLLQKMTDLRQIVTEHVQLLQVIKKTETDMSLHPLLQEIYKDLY
Activity [2],Activity [3],Activity [4],Activity [9],Structure (SMILES),viability [1] [%],Activity (COS-1),Activity (SGBS [5]),Activity (SGBS [6]),Activity (SGBS [7]),Activity (SGBS [8])
Active,Active,inactive,Active,CCCCCCCC(=O)/C=C/CCCCCC(=O)O,> 95,Active,Active,Active,Active,Active
Active,Active,inactive,Active,CCCCC/C=C/C(=O)CCCCCCCC(=O)O,> 95,Active,Active,Active,Active,Active
